Hits are enriched below; roughly 3.7% of the tested compounds scored in any of these assays.
KCNK9 block: KCNK9 potassium channel inhibitors, primary screen, HEK293 cells, thallium flux | B-score at 10 µM | 310,000 compounds, 1.2% hits | FluxOR thallium flux fluorescence; stronger effect = lower value;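 active means ratio B-score over 3 SD below the library mean, with starting fluorescence within 5 SD of its mean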;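 further: negative B-score means less thallium flux so channel inhibition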
Target sequence (Q9NPC2 whole entry, looked up): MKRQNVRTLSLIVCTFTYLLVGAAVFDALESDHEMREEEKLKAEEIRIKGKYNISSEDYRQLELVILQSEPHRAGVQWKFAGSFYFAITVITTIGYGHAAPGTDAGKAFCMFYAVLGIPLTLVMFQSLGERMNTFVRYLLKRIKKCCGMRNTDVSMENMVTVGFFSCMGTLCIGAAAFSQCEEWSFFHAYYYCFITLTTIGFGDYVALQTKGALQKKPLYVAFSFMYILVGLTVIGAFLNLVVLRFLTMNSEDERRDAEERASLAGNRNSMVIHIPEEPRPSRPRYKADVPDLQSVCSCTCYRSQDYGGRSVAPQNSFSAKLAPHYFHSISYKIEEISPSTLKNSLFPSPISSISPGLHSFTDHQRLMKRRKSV
KCNQ1 block: inhibitors of human KCNQ1 channel, primary screen, cell-based, thallium flux, high-throughput; Potassium voltage-gated channel subfamily KQT member 1 (Homo sapiens), P51787; CHO-K1 KCNQ1, FluxOR thallium flux fluorescence; stronger effect = higher value; B-score at 10 µM; 310,000 compounds, 1.3% hits; AID 2642, 2010;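 active means compounds whose thallium flux B-score, printed positive for inhibition, exceeds three library SD while starting fluorescence stays within three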;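 further: channel opened by potassium depolarization with thallium stimulus after 20 min compound exposure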
KCNK3 block: human KCNK3 channel inhibitors, primary screen, CHO cells, FluxOR thallium flux, B-score; B-score at 10 µM; Potassium channel subfamily K member 3 (Homo sapiens), O14649; FluxOR fluorescence; stronger effect = lower value; 340,000 compounds, 0.84% hits;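 active means B-score under library mean minus 4 SD, starting fluorescence ratio at most library mean plus 5 SD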;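 further: more negative B-score means stronger inhibition of thallium flux through KCNK3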
KCNQ1 act: potentiators or activators of KCNQ1 channel, primary screen, cell-based, thallium flux, high-throughput | CHO-K1 KCNQ1, thallium flux FluxOR fluorescence; stronger effect = higher value | B-score at 10 µM | 310,000 compounds, 0.35% hits | AID 2648, 2010;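 active means fluorescence ratio B-score, a plate-corrected score, at least three library SD, with initial intensity B-score within 5 SD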
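assay system = CHO-K1 cells stably expressing KCNQ1 | medium = assay buffer, equal DMSO in all wells | timing = 37 °C overnight plating, 90-min dark dye load, 20-min compound pretreatment | measured by = kinetic FluxOR thallium fluorescence, 10-s 1-Hz baseline, 110-s post-stimulus read | measure = fluorescence change relative to baseline, converted to B score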
hERG rescue: hERG rescue from dofetilide block, primary screen, cell-based, CHO-hERG, FluxOR thallium flux, dofetilide IC70. Voltage-gated inwardly rectifying potassium channel KCNH2 (Homo sapiens), Q12809. activation (rescue from dofetilide block), less the hit threshold, % at 10 µM. 310,000 compounds, 0.51% hits. dofetilide IC70 present;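 active means activation above the mean of controls blocked by dofetilide plus 5 SD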;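 further: thallium influx through hERG after potassium depolarization seen as dye fluorescence rise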
Kir21 inh: inhibitors of mouse Kir2.1 inward-rectifier potassium channel. Inward rectifier potassium channel 2 (Mus musculus), P35561. HEK293-Kir2.1, FluxOR thallium flux fluorescence; stronger effect = lower value. B-score at 10 µM. 310,000 compounds, 0.85% hits. AID 1672, 2009;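 active means fluorescence ratio B-score at or below minus 3 SD of library scores, with starting-brightness B-score within 2 SD, cut at about -4.2 in these data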;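 further: channel flux triggered by added potassium and thallium sulfate stimulus; B-score of peak minus minimum fluorescence over baseline after thallium stimulus; more negative B-score means stronger Kir2.1 block with less thallium influx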
The depositor's hits bear a star; i = inactive; / = not tested or not shown.

SMILES	KCNK9 block	KCNQ1 block	KCNK3 block	KCNQ1 act	hERG rescue	Kir21 inh
COc1ccc(-c2nn(-c3ccccc3)cc2/C=C/C(=O)N(C)CC(=O)Nc2cccc(F)c2)cc1OC	/	/	-10*	/	/	/
CCOc1ccc(C(=O)NCC(=O)NNC(=O)CN(C)S(=O)(=O)c2ccc(Cl)cc2)cc1OCC	/	/	i	/	/	/
COc1ccc(C(=O)Nc2ccc(CN3CCOCC3)cc2)cc1Br	i	i	i	i	-5	-5.3*
O=[N+]([O-])c1ccccc1CNC1CCCc2ccccc21 (stereo unspecified)	i	i	i	i	-15	-1.4
Cc1ccc(O)c(C(=O)CC(=O)c2ccccc2Cl)c1	i	i	i	13*	45*	1.7
CCSc1nnc(NC(=O)C2CSC3(C)CCC(=O)N23)s1 (stereo unspecified)	/	/	i	/	/	/
O=C(CCNc1cccc(F)c1)c1cccc([N+](=O)[O-])c1	i	8*	i	i	-20	-0.16
COc1cccc(CN2CCN(S(=O)(=O)c3ccc(Br)cc3)CC2)c1	i	i	-9.7*	i	-3	-0.46
CCN(CC)C(=O)[C@H]1C[C@H](CC(=O)NCCC2=CCCCC2)C(=O)N2CCc3c([nH]c4cc(CCC(=O)N(C)C)ccc34)[C@]12C	/	/	i	/	/	/
Cc1ccc(CSc2ccc(C(=O)N3CCOCC3)cc2[N+](=O)[O-])cc1	i	i	i	i	-16	1
COc1cc(/C=C2\SC(=S)N(Nc3ccccc3)C2=O)ccc1O	i	i	i	i	-4	-0.83
CC(CCc1ccccc1)NCc1cccc2ccccc12 (stereo unspecified)	i	i	i	i	-12	-9.7*
O=C(COC(=O)c1ccc2ccccc2n1)c1ccccc1	i	i	i	i	-4	0
COc1ccc(C(=O)/C(=C\c2ccco2)N2C=CC=CC2=C(C#N)C#N)cc1	i	i	i	i	-19	-9.9*
CC(C)C(NC(=O)CSCc1ccc([N+](=O)[O-])cc1)C(C)C	i	i	i	i	-9	-4.5*
Cc1cc(C(F)(F)F)n(-c2nc(C(=O)N/N=C/c3ccc(F)cc3)cs2)n1	i	i	i	i	-14	0.26
c1ccc2oc(-c3ccn[nH]3)cc2c1	i	i	i	i	6.9*	-1.3
S=c1[nH]nc(COc2ccccc2)n1/N=C/c1ccc(Cl)c(Cl)c1	i	i	i	i	-7	-1.3
O=C(NC(=S)Nc1ccc(N2CCCCC2)cc1)c1ccco1	i	i	i	9*	5.6*	0.85
CC(C)(C)NC(=O)C(=O)NNC(=O)c1cccc(Br)c1	i	i	i	18*	23*	1.9
O=C(Nc1ccc(S(=O)(=O)Nc2ncccn2)cc1)c1ccc2ncsc2c1	i	i	i	i	-18	-0.01
CN1CC(=O)N(CC(=O)Nc2ccc(Cl)c(C(F)(F)F)c2)C1=O	i	i	i	i	4.6*	0.25
Cc1ccc(C)c(N2CCN(C(=O)C3CCN(c4nc(C)cc(C)n4)CC3)CC2)c1	i	i	i	i	-13	1.8
Cc1c(Cl)cccc1NC(=O)Cn1cnc(S(=O)(=O)N2CCCC2)c1	i	i	i	i	-7	0.38
CCCCN1C(=O)C2C(c3ccc(OC)cc3O)NC(CC(C)C)(C(=O)O)C2C1=O (stereo unspecified)	i	i	i	i	0	-0.02
SMILES	KCNK9 block	KCNQ1 block	KCNK3 block	KCNQ1 act	hERG rescue	Kir21 inh
Nc1nc2c(s1)CCCCCCCCCC2	i	i	i	i	-1	-7.4*
Cc1cccc(N2C(=O)CS/C2=N\NC(=O)c2ccc(Br)cc2)c1C	i	i	i	i	5.6*	-0.04
O=C(NCc1ccco1)c1ccccc1NS(=O)(=O)c1ccc(Cl)s1	i	i	i	i	-6	-0.96
COc1cccc(NC(=O)CN(C)C(=O)CC2CC3CCC2C3)c1 (stereo unspecified)	i	i	i	i	-8	0.25
OCCN1CCN(CCCN2c3ccccc3Sc3ccc(Cl)cc32)CC1	i	i	i	i	-15	-5.6*
O=C(NC(O)C(=O)c1ccc(F)cc1)c1ccc(F)cc1 (stereo unspecified)	i	i	i	i	-5	1.7
Cc1cc(O)c(C(C)C)cc1NC(=O)c1ccccc1Cl	i	i	i	i	-11	-2.1
O=C1c2ccccc2C(Nc2ccc(-c3nc4ccccc4[nH]3)cc2)N1Cc1ccco1 (stereo unspecified)	i	i	-11*	i	-13	0.48
CC(=O)Nc1ccc(NC(=O)C2CCCN(c3nnc(-n4cccc4)s3)C2)cc1 (stereo unspecified)	i	i	i	i	0	-4.6*
O=C(c1ccccc1)c1ccc2nc(-c3ccco3)c(-c3ccco3)nc2c1	i	9*	i	i	-17	-0.79
Cc1ccc(C(C)C)c(OCC(=O)NCC(c2cccs2)N2CCOCC2)c1 (stereo unspecified)	i	i	i	i	-15	-6.2*
Cc1ccc(OCC(=O)Nc2nnc(S(=O)(=O)N3CCC(C)CC3)s2)cc1	i	i	i	i	-9	1.2
CC1(NC(=O)/C=C/c2nc3ccccc3s2)CCS(=O)(=O)C1 (stereo unspecified)	/	/	i	/	/	/
Cc1onc(-c2ccccc2)c1C(=O)Nc1nc(-c2cc(F)ccc2F)cs1	i	i	i	i	-19	-0.85
COC(=O)c1cc(C(=O)OCC(=O)NC(=O)c2ccccc2)cc([N+](=O)[O-])c1	i	i	i	i	-16	1.2
OC1CCN(c2c3c(nc4cc(-c5ccc(F)cc5)nn24)CCC3)CC1	i	i	i	i	-8	0.98
Cc1cc(NC(=O)CSCC(=O)Nc2ccccc2Oc2ccccc2)no1	i	i	i	i	-9	-4.8*
Cc1ccc(OCC(O)CNC(C)c2ccccc2)cc1C (stereo unspecified)	i	i	i	i	-6	-2.9
O=C(c1ccc(N2CCCCCC2)c([N+](=O)[O-])c1)N1CCc2ccccc21	-7.4*	i	/	i	-9	0.2
Cc1ccc2c(c1)[nH]c1c(N3CCN(Cc4ccccc4)CC3)ncnc12	i	i	i	i	-25	-0.07
Nc1nc(=S)[nH]c2c1C1(CCCC1)Cc1ccccc1-2	i	i	i	i	6.1*	-1.5
Cn1ncc2c(NNC(=O)c3ccc(Cl)cc3Cl)ncnc21	i	i	i	i	-5	-1

Bioassay records: PubChem BioAssay, Johns Hopkins Ion Channel Center
